pIC50: −log10 of the molar value. Values after ≈ are worked out from the molar mass of the structure shown.
Tests used:
[1] = test system: KG-1; experiment: Antiproliferative activity against human KG1 cells after 72 hrs by CCK8 assay; conditions: KG-1, 72 h
[2] = AUC (0 to infinity) in ICR(CD-1) mouse at 10 mg/kg, po administered via gavage by triple quadrupole mass spectrometric analysis; assay type: ADME, organism-based; design: dose 10 mg/kg, route oral, time infinity; conditions: in vivo
In short: (§1)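 Oral gavage at 1 mg/mL in 1% Tween80/water to male ICR mice (18-22 g, n=3). Plasma sampled at 0.25, 0.5, 1, 2, 4, 8 and 24 h, protein precipitated with methanol:acetonitrile (1:1) containing internal standard, and quantified by UPLC-triple quadrupole MS. AUC and MRT were taken from per-animal time-concentration curves. Cmax is the maximum plasma level and Tmax the time to reach it.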

[3] = Tmax in ICR(CD-1) mouse at 10 mg/kg, po administered via gavage by triple quadrupole mass spectrometric analysis; assay type: ADME, organism-based; conditions: in vivo
In short: (§2)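 Dosed by gavage at 1 mg/mL in 1% Tween80/water to male ICR mice, 18-22 g, n=3. Blood taken at 0.25, 0.5, 1, 2, 4, 8 and 24 h. Plasma precipitated with methanol:acetonitrile (1:1) containing internal standard, then UPLC-MS/MS on a C18 column with an ammonium acetate/formic acid–acetonitrile gradient. Tmax read directly from the data; MRT calculated per animal from concentration–time curves.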

[4] = AUC (0 to t) in ICR(CD-1) mouse at 10 mg/kg, po administered via gavage by triple quadrupole mass spectrometric analysis; assay type: ADME, organism-based; conditions: in vivo; in short: as §1
[5] = biological target: T1, Discoidin domain-containing receptor 2 (Homo sapiens, UniProt Q16832); experiment: Inhibition of DDR2 (unknown origin) using poly (Glu, Tyr) 4:1 substrate after 60 mins by ELISA
T1 sequence (Q16832 whole entry): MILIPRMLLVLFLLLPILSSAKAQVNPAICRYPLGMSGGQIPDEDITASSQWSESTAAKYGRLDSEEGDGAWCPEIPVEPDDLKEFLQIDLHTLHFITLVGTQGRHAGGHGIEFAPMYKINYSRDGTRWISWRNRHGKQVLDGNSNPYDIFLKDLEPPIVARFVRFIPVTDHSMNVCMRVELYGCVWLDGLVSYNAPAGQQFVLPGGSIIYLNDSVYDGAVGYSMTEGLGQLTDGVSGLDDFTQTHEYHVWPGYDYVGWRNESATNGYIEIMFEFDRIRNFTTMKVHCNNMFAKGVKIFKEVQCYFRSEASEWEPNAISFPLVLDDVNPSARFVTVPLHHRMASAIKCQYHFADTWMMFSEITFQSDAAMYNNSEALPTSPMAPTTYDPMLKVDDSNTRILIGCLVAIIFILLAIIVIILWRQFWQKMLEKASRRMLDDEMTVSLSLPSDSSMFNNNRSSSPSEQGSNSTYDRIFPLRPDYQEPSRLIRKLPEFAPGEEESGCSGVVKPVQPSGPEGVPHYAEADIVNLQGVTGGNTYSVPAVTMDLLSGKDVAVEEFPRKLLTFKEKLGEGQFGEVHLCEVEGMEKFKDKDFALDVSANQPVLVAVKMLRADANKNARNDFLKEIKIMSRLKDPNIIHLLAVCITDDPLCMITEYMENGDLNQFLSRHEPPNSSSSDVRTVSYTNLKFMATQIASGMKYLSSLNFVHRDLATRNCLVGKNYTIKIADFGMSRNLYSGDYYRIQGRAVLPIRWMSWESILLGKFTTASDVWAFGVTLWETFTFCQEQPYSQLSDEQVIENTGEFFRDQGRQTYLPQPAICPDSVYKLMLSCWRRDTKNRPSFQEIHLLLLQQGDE

[6] = MRT in ICR(CD-1) mouse at 10 mg/kg, po administered via gavage by triple quadrupole mass spectrometric analysis; assay type: ADME, organism-based; conditions: in vivo; in short: as §2
[7] = test system: NCI-H2286; experiment: Antiproliferative activity against human NCI-H2286 cells after 72 hrs by CCK8 assay; conditions: NCI-H2286, 72 h
[8] = Cmax in ICR(CD-1) mouse at 10 mg/kg, po administered via gavage by triple quadrupole mass spectrometric analysis; assay type: ADME, organism-based; design: dose 10 mg/kg, route oral; conditions: in vivo; in short: as §1
[9] = Half life in ICR(CD-1) mouse at 10 mg/kg, po administered via gavage by triple quadrupole mass spectrometric analysis; assay type: ADME, organism-based; conditions: in vivo; in short: as §1
[10] = biological target: T2, Discoidin domain-containing receptor 2 (Homo sapiens) (UniProt Q16832); experiment: Inhibition of DDR2 (unknown origin) at 100 nM using poly (Glu, Tyr) 4:1 substrate after 60 mins by ELISA relative to control
T2 sequence (whole entry): T1 sequence (Q16832 whole entry)
In short: (§3)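 ELISA with purified recombinant DDR2 on poly(Glu,Tyr) 4:1 precoated at 20 µg/mL. 10 µM ATP in HEPES pH 7.4 buffer with MgCl2, MnCl2, Na3VO4 and DTT, 1% DMSO; 60 min at 37 °C. Phosphotyrosine detected by PY99 and HRP anti-mouse IgG with o-phenylenediamine at A490. Inhibition = 1−A490/A490control; two separate experiments.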

[11] = biological target: T2, Discoidin domain-containing receptor 2 (Homo sapiens); experiment: Inhibition of DDR2 (unknown origin) at 1000 nM using poly (Glu, Tyr) 4:1 substrate after 60 mins by ELISA relative to control; in short: as §3
[12] = test system: NCI-H2286; experiment: Antiproliferative activity against human NCI-H2286 cells at 100 nM after 72 hrs by CCK8 assay relative to control; assay type: functional
[13] = biological target: T2, Discoidin domain-containing receptor 2 (Homo sapiens); experiment: Inhibition of DDR2 (unknown origin) at 20 uM using poly (Glu, Tyr) 4:1 substrate after 60 mins by ELISA relative to control; in short: as §3
[14] = test system: SNU-16; experiment: Antiproliferative activity against FGFR2 amplified human SNU16 cells after 72 hrs by CCK8 assay; assay type: functional, cell-based; conditions: SNU-16, 72 h
In short: (§4)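 Cells seeded at low density in growth medium and compounds added the next day. Incubated 72 h, then proliferation read by sulforhodamine B, MTT or CCK-8. IC50 obtained by four-parameter concentration-response curve fitting.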

[15] = test system: KG-1; experiment: Antiproliferative activity against FGFR1 fused human KG1 cells after 72 hrs by CCK8 assay; assay type: functional, cell-based; conditions: KG-1, 72 h; in short: as §4
[16] = Antiproliferative activity against human UM-UC-14 cells harboring FGFR3 mutation after 72 hrs by CCK8 assay; assay type: functional, cell-based; conditions: UMUC14, 72 h; in short: as §4
[17] = test system: NCI-H716; experiment: Antiproliferative activity against FGFR2 amplified human NCI-H716 cells after 72 hrs by CCK8 assay; assay type: functional, cell-based; conditions: NCI-H716, 72 h; in short: as §4
[18] = Efflux ratio of permeability in human Caco2 cells at 5 uM after 120 mins by LC-MS/MS analysis; assay type: ADME, cell-based; conditions: Caco-2
In short: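 Caco-2 (C2BBe1) monolayers grown to confluence on collagen-coated transwell polycarbonate membranes. Compound at 5 μM added apically or basolaterally in HBSS with 10 mM HEPES at pH 7.4 and 6.8. Duplicate samples taken at 120 min and analysed by LC-MS/MS. Efflux ratio = Papp(B→A)/Papp(A→B).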

[19] = Solubility of compound; assay type: physicochemical
[20] = Permeability in human Caco2 cells at 5 uM after 120 mins by LC-MS/MS analysis relative to control; assay type: ADME, cell-based; conditions: Caco-2, read-out: Fabs
In short: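 Caco-2 (C2BBe1) monolayers grown confluent on collagen-coated transwell membranes. Buffer is HBSS with 10 mM HEPES at pH 7.4 and pH 6.8. Compound 5 µM added to the apical or basolateral side; duplicate samples taken at 120 min and analysed by LC-MS/MS. Results given as Papp A→B and B→A and efflux ratio B→A/A→B.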

[21] = biological target: Fibroblast growth factor receptor 1 (Homo sapiens, UniProt P11362); experiment: Inhibition of FGFR1 (unknown origin) after 60 mins by ELISA
Chain of Fibroblast growth factor receptor 1 (P11362 whole entry): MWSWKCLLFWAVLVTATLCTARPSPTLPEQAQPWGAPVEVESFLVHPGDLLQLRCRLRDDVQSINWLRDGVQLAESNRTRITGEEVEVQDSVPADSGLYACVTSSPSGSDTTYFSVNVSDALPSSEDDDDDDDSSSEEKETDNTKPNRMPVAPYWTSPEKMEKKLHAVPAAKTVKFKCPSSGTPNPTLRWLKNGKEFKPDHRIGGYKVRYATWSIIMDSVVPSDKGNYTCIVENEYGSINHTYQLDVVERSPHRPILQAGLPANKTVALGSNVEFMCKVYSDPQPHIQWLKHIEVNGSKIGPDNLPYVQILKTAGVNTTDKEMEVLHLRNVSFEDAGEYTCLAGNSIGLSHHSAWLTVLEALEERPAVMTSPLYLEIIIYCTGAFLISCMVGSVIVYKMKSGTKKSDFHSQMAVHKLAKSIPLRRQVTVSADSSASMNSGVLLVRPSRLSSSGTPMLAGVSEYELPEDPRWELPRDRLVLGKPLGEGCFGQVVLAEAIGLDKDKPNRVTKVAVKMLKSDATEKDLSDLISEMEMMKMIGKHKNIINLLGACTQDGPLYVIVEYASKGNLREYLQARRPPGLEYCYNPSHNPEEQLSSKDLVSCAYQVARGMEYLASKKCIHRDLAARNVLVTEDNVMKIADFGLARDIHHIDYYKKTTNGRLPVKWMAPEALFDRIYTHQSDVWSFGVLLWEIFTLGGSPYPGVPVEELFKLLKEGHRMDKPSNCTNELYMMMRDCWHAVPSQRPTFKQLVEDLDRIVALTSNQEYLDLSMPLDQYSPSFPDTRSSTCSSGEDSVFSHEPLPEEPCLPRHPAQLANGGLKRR

Cc1ccc(C(=O)Nc2cccc(C(F)(F)F)c2)cc1-c1ccc2c(-c3cnn(C4CCN(C)CC4)c3)n[nH]c2c1
pIC50 [1]: 7.03 | AUC(0-inf) [2]: 563 ng·h/mL | Tmax [3]: 1.33 h | AUC(0-t) [4]: 552 ng·h/mL | pIC50 [5]: 8.42 | MRT [6]: 3.96 h | pIC50 [7]: 7.25 | Cmax [8]: 170 ng/mL | half-life [9]: 2.75 h

Cc1ccc(C(=O)Nc2cccc(C(F)(F)F)c2)cc1-c1ccc2c(-c3cnn(C)c3)n[nH]c2c1
pIC50 [1]: 7.18 | AUC(0-inf) [2]: 3480 ng·h/mL | Tmax [3]: 1.17 h | AUC(0-t) [4]: 3480 ng·h/mL | pIC50 [5]: 8.36 | MRT [6]: 3.26 h | pIC50 [7]: 7.61 | Cmax [8]: 890 ng/mL | half-life [9]: 2.75 h

O=C(Nc1cccc(-c2ccc3cn[nH]c3c2)c1)Nc1cccc(C(F)(F)F)c1
inhibition [10]: 20.1% | inhibition [11]: 53.3%

Cc1ccc(C(=O)Nc2cccc(C(F)(F)F)c2)cc1-c1ccc2c(-c3ccc(N4CCN(C)CC4)cc3)n[nH]c2c1
pIC50 [1]: 6.87 | Tmax [3]: 1.33 h | AUC(0-t) [4]: 44 ng·h/mL | pIC50 [5]: 8.06 | pIC50 [7]: 7.05 | Cmax [8]: 15.9 ng/mL

Cc1ccc(C(=O)Nc2cccc(C(F)(F)F)c2)cc1-c1ccc2c(-c3ccc(C(=O)N4CCN(C)CC4)cc3)n[nH]c2c1
pIC50 [1]: 6.52 | Activity [12]: 45% | pIC50 [5]: 8.19

Cc1ccc(C(=O)Nc2cccc(C(F)(F)F)c2)cc1-c1ccc2c(-c3cnn(CC(C)O)c3)n[nH]c2c1 (stereo unspecified)
pIC50 [1]: 6.47 | AUC(0-inf) [2]: 334 ng·h/mL | Tmax [3]: 0.25 h | AUC(0-t) [4]: 324 ng·h/mL | pIC50 [5]: 8.43 | MRT [6]: 1.37 h | pIC50 [7]: 6.71 | Cmax [8]: 202 ng/mL | half-life [9]: 0.75 h

CCCn1cc(-c2n[nH]c3cc(-c4cc(C(=O)Nc5cccc(C(F)(F)F)c5)ccc4C)ccc23)cn1
pIC50 [1]: 6.45 | Activity [12]: 41% | pIC50 [5]: 8.49

Cc1ccc(C(=O)Nc2cccc(C(F)(F)F)c2)cc1-c1ccc2c(-c3cnn(C4CCCCO4)c3)n[nH]c2c1 (stereo unspecified)
pIC50 [1]: 6.92 | Activity [12]: 45% | pIC50 [5]: 8.28

Nc1n[nH]c2cc(-c3cccc(NC(=O)c4cccc(C(F)(F)F)c4)c3)ccc12
inhibition [10]: 22.8% | inhibition [11]: 24.8%

Cn1cccc(C(=O)Nc2cccc(-c3ccc4[nH]ncc4c3)c2)c1=O
inhibition [13]: 76%

Cc1ccc(C(=O)Nc2cccc(C(F)(F)F)c2)cc1-c1ccc2c(-c3cnn(C(C)C)c3)n[nH]c2c1
pIC50 [1]: 6.34 | Activity [12]: 31% | pIC50 [5]: 8.11

COc1cc(CCc2cc(NC(=O)c3ccc(N4C[C@@H](C)N[C@@H](C)C4)cc3)n[nH]2)cc(OC)c1 [FEXAGRATINIB]
pIC50 [14]: 7.71 | pIC50 [15]: 8.24 | pIC50 [16]: 8.35 | pIC50 [17]: 8.23

Cc1ccc(C(=O)Nc2cc(CN3CCN(C)CC3)cc(C(F)(F)F)c2)cc1-c1ccc2c(-c3cnn(C4CC4)c3)n[nH]c2c1
AUC(0-inf) [2]: 610 ng·h/mL | Tmax [3]: 1.67 h | AUC(0-t) [4]: 66.2 ng·h/mL | MRT [6]: 3.2 h | Cmax [8]: 111 ng/mL | efflux ratio at 2 h, 5 µM [18]: 42.7 | half-life [9]: 1.4 h | solubility [19]: 10 µM (≈ 6.14 µg/mL) | Fa at 2 h, 5 µM [20]: 12%

Cc1ccc(C(=O)Nc2cccc(C(F)(F)F)c2)cc1-c1ccc2c(-c3cnn(CCO)c3)n[nH]c2c1
pIC50 [1]: 6.76 | Activity [12]: 35% | pIC50 [5]: 8.54

O=C(Nc1cccc(C(F)(F)F)c1)c1cccc(-c2ccc3cn[nH]c3c2)c1
inhibition [10]: 58.2% | inhibition [11]: 84.7%

Cc1ccc(C(=O)Nc2cccc(C(F)(F)F)c2)cc1-c1ccc2c(-c3cn[nH]c3)n[nH]c2c1
pIC50 [1]: < 6.00 | pIC50 [5]: 7.25 | pIC50 [7]: < 6.00 | pIC50 [21]: < 7.00

Cn1ncc2ccc(-c3cccc(NC(=O)c4cccc(C(F)(F)F)c4)c3)cc21
inhibition [10]: 7.6% | inhibition [11]: 29.8%

Nc1n[nH]c2ccc(-c3cccc(NC(=O)c4cccc(C(F)(F)F)c4)c3)cc12
inhibition [10]: 13.1% | inhibition [11]: 35.9%
